From PubChem BioAssay
RGS4 inh: human RGS4 inhibition | P49798 | HEK293 M3R/RGS4 inducible, Fluo-4 calcium flux; stronger effect = higher value; triggered by carbachol at its EC20 | B-score at 10 µM | 310,000 tested, 0.45% active;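 active = B-score, a plate-corrected calcium signal, over three deviations above library mean, with baseline fluorescence within five deviations of library mean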;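 note: RGS4 expression induced by doxycycline in cells with stable M3 receptor; B-score is computed from the integrated fluorescence ratio over baseline after carbachol; higher B-score means a larger calcium signal and so more RGS4 inhibition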
Target sequence (P49798 whole entry, looked up): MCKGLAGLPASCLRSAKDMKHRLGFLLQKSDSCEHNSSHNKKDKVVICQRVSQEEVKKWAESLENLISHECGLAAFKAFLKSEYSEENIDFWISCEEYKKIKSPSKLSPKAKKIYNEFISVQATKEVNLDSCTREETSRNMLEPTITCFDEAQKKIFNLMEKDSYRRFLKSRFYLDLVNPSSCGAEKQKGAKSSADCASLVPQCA
MrgX1 allo act: human MrgX1 positive allosteric modulation, primary screen; Q96LB2; MrgX1-HEK293, Fluo-4 calcium flux, FDSS; stronger effect = higher value; B-score at 10 µM; 310,000 tested, 0.63% active; AID 588675;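 active = plate-corrected calcium response at least 3 library SD above typical, normal starting fluorescence, not activating the receptor alone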;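 note: compound read alongside a low EC10 to EC30 dose of BAM8-22 agonist; peak minus trough fluorescence over baseline measured at the second addition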
Target sequence (Q96LB2 whole entry, looked up): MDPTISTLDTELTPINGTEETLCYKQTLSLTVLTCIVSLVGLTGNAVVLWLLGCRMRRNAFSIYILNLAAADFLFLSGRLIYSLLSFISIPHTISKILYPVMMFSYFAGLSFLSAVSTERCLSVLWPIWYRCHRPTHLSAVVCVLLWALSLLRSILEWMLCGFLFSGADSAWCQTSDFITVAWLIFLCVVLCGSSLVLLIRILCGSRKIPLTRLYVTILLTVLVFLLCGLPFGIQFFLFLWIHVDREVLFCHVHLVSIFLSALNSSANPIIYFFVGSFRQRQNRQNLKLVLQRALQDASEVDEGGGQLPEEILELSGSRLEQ
RGS4 pot: potentiators or activators of RGS4; HEK293 M3R/inducible RGS4, carbachol calcium flux Fluo4; stronger effect = lower value; B-score at 10 µM; 310,000 tested, 0.92% active; AID 463111;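 active = B-score of the integrated calcium signal more than 4 SD below the library mean, with starting fluorescence not abnormally high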;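 note: negative B-score means reduced calcium response which marks RGS4 activation or potentiation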
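Assay system: HEK293 FlpIn-TREx cells, stable M3R, doxycycline-inducible RGS4 / Probe or stimulus: carbachol, ECmax concentration / Times: overnight RGS4 induction, 30 min dye load 37 °C, 20 min compound RT / Signal: kinetic calcium fluorescence imaging with Fluo4-AM dye, 2 µM / Measure: Agonist-evoked peak-minus-minimum fluorescence over baseline, integrated ratio, B score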
MrgX1 agonist: agonists of human MrgX1 receptor; Q96LB2; MrgX1-HEK293 cells, Fluo-4 calcium fluorescence, agonist mode; stronger effect = higher value; B-score at 10 µM; 310,000 tested, 0.44% active;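 active = calcium response B-score plate-corrected fluorescence ratio at least 3 library SD, with starting fluorescence B-score inside 5 SD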
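Assay system: MrgX1-expressing HEK293 cells / Amount: fifteen thousand cells per well / Doses: test compound in the initial addition of three / Timing: cells plated overnight, dye loaded 0.5 h 37 °C, 0.5 h room temperature / Technique: kinetic calcium dye fluorescence, Fluo-4 NW / Control set: positive and negative controls per plate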
MrgX1 antagonist: human MrgX1 receptor antagonism, primary screen. MRGX1-HEK293 calcium flux, Fluo-4, BAM8-22 antagonism; stronger effect = lower value. B-score at 10 µM. 310,000 tested, 1.3% active;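 active = calcium-response B-score plate-corrected more than 3 library SD below zero, starting fluorescence within 5 deviations, no agonist response on first addition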;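 note: peak minus trough fluorescence over baseline after final BAM8-22 challenge near maximal dose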
Of the large screens only hits and unclear results are named; the others gave an inactive call. Only some compounds are listed: those with a hit (about 3.5% of all), similar ones and a draw of the others.

CCCc1ccc(/C=C2\C(=O)c3ccccc3C(O)=C2C(=O)OCC)cc1	MrgX1 antagonist -7
COc1cccc(CNC(=O)CCS(=O)(=O)c2ccc3c(c2)oc(=O)n3C)c1	none
O=C(Nc1nc(SCc2ccc(F)cc2)ns1)c1ccco1	RGS4 inh 8.2
COC(=O)c1c(NC(=O)C(C)C)sc(C(=O)N2CCOCC2)c1C	none
COc1cc(OC)cc(C(=O)/C=C2\Sc3ccccc3N2C)c1	none
CC(C)CC(COCc1ccc(F)cc1)N1CCN(C(=O)c2cccc(C(F)(F)F)c2)CCC1=O (centres undefined)	none
CN(C)S(=O)(=O)Oc1cccc(C(=O)Nc2ccccc2Cl)c1	none
CCCOc1ccc(C(C(=O)OCCN(CC)CC)c2ccccc2)cc1 (centres undefined)	RGS4 pot -7.4, MrgX1 antagonist -4.6
CCN1/C(=C/c2sc(-c3ccccc3C)c[n+]2C)Sc2ccccc21	RGS4 pot -7.4 (no result: MrgX1 allo act, MrgX1 agonist, MrgX1 antagonist)
Oc1ccc(Cl)cc1/C=C/c1ccc2cccc(O)c2n1	none (no result: MrgX1 allo act, MrgX1 agonist, MrgX1 antagonist)
CCc1ccc(C2=CC(c3cc(Br)ccc3F)n3ncnc3N2)cc1 (centres undefined)	MrgX1 allo act 11 (no result: RGS4 inh, RGS4 pot)
CN(C)CCN(C(=O)c1ccc(S(=O)(=O)N(C)C)cc1)c1nc2cc3c(cc2s1)OCCO3	none
COc1ccc(CCN(Cc2cc3cc(C)cc(C)c3nc2Cl)C(=O)C2CC2)cc1	RGS4 pot -7.2
C#CCN1C(=O)C(O)(CC(=O)/C=C/C=C/c2ccccc2)c2ccccc21 (centres undefined)	MrgX1 allo act 6.7
COc1ccc(-c2ccc(C3C(C#N)=C(N)Oc4n[nH]c(C)c43)o2)cc1 (centres undefined)	MrgX1 agonist 55.4
Cc1ccc(S(=O)(=O)N(CC(=O)NCCSc2ccccn2)c2ccccc2F)cc1	none
Brc1cccc(-c2nc3cccnc3nc2-c2cccc(Br)c2)c1	RGS4 pot -7.03
CCn1ncc(/C=C/C(=O)NCc2cn(C)nc2C)c1C	MrgX1 antagonist -4.8
NCCNC(=O)Cc1cccc(NC(=O)Cc2ccc(Nc3ncnc4c3ncn4[C@@H]3O[C@H](CO)[C@@H](O)[C@H]3O)cc2)c1	MrgX1 allo act 8.17
CN(C)NC(=O)C12CCC(C)(C(=O)O1)C2(C)C (centres undefined)	none
CCC1C(=O)NCCN1C(=O)CCc1nnc(CCc2ccc(OC)cc2)o1 (centres undefined)	MrgX1 antagonist -5.7
COC(=O)c1ccc(Oc2c(Cl)cccc2[N+](=O)[O-])cc1	MrgX1 allo act 8.6
Cc1ccc(S(=O)(=O)Nc2c(Cl)c(Cl)c(O)c3ccccc23)cc1	RGS4 inh 5.5
COc1ccccc1CNc1ncccn1	none
O=C(N/N=C/c1ccc(-c2ccc(Cl)c(C(=O)O)c2)o1)c1cc2c(ccc3ccccc32)o1	MrgX1 antagonist -9.8
N#Cc1ccccc1OCC(=O)N(Cc1nnc(-c2ccccc2Cl)o1)C1CC1	none
N#C/C(=C\c1ccc2c(c1)OCCO2)C(=O)Nc1nccs1	MrgX1 agonist 52.1
COc1cc(/C=C(\C#N)C(=O)NCCc2ccccc2)cc(OC)c1O	MrgX1 allo act 7.27
COC(=O)C1=C(CS(=O)(=O)c2ccccc2)NC(=O)NC1c1ccccc1 (centres undefined)	none
CCCCOc1ccc(CSC2=NCCN2)cc1[N+](=O)[O-]	MrgX1 agonist 28
CCc1nnc(NS(=O)(=O)c2ccc(NC(=S)NC(=O)/C=C/c3ccc(C(C)C)cc3)cc2)s1	RGS4 pot -9.7
Nc1c(C(=O)Nc2ccc(F)cc2)sc2nc(-c3ccco3)ccc12	MrgX1 antagonist -4.9
O=c1ccn([C@H]2C[C@H](O)[C@@H](CO)O2)c(=O)[nH]1	MrgX1 antagonist -6.84
CCN1CCN(c2ncc(C(=O)Nc3cc(Cl)c(OC)cc3OC)c3ccccc23)CC1	RGS4 pot -7.3 (no result: MrgX1 allo act, MrgX1 agonist, MrgX1 antagonist)
CCCCn1c(NC(=O)c2ccc(F)cc2)c(C#N)c2nc3ccccc3nc21	MrgX1 agonist 53.6
COc1ccc([N+](=O)[O-])c(S(=O)(=O)c2ccc(Cl)cc2)n1	MrgX1 antagonist -6.5
COc1ccc(CNC(=O)CN(Cc2ccccc2)C(=O)CCC(=O)Nc2nccs2)cc1	none
Cc1occc1C(=O)NC(C)C1CCCO1 (centres undefined)	MrgX1 antagonist -9.28
N=C1/C(=C/c2ccc(OC(=O)c3ccco3)cc2)C(=O)N=C2SC=CN12	MrgX1 allo act 12
CCCCCOc1ccc(CSC(=N)N)cc1[N+](=O)[O-]	RGS4 pot -7.8, MrgX1 agonist 49
Cc1cccnc1NC(=O)CN1C(=O)c2ccccc2S1(=O)=O	none
O=C(NC(=S)NC1CC1)c1cccnc1	MrgX1 antagonist -4.67
c1cc2c3c(cccc3c1)C(N1CCCCCC1)=N2	RGS4 pot -7.38
CCOC(=O)c1cc2occc2n1CC(=O)N1CCOCC1	none
COc1ccc(-n2c(=O)c3c4c(sc3n3c(=S)[nH]nc23)COC(C(C)C)C4)cc1 (centres undefined)	none
O=S(=O)(c1ccc(Br)cc1)N1CCCN(Cc2ccccc2F)CC1	RGS4 pot -7.4
Cc1cc(S(=O)(=O)N2CCOCC2)ccc1OCC(=O)Nc1ccc(F)c(Cl)c1	none
Cn1c(SCC(=O)Nc2ncc(C(F)(F)F)cc2Cl)nnc1-c1ccc(Cl)cc1	none
O=C([C@@H]1Cc2ccccc2CN1)N1CCN(Cc2ccccc2)CC1	none
O=C(Cn1c(-c2ccccc2)c[n+]2ccsc12)c1ccc(Br)cc1	RGS4 pot -8.13
CCOC(=O)COc1nc(-c2ccco2)cc(-c2ccco2)c1C#N	RGS4 pot -7.2
CC(NC(=O)c1ccccc1Br)c1nnc(SCC(=O)NC2=NCCS2)n1C (centres undefined)	none
O=C(CCCCCN1C(=O)[C@@H]2Cc3ccccc3CN2C1=O)Nc1cccc(F)c1	RGS4 pot -7.51
CC(C)c1nnc(NC(=O)Cc2ccccc2[N+](=O)[O-])s1	none
Cc1c(-c2cccc(Cl)c2)nc2ccccc2c1C(=O)OC/C(O)=C(\C#N)c1nc2ccccc2[nH]1	none
CCCC(=O)NC(=S)Nc1ccc(S(=O)(=O)N2CCc3ccccc32)cc1	none
CCN1/C(=C/C=C/C=C/C=C/c2sc3ccccc3[n+]2CC)Sc2ccccc21	MrgX1 antagonist -5.07
CCOC(=O)c1c2c3c(cccc3n(C)c1=O)C(=O)c1ccccc1-2	none
CCN(CC)c1ccc(/C=C(\C#N)c2ccccn2)cc1	MrgX1 antagonist -9.07
Cn1c(=O)n(CCC(=O)O)c2ccccc21	none
O=C(N/N=C\c1cc([N+](=O)[O-])ccc1N1CCOCC1)c1ccccn1	MrgX1 antagonist -4.54
C=CCNC(=O)c1n[nH]c2c1CC(C(C)(C)CC)CC2 (centres undefined)	none (no result: RGS4 inh, RGS4 pot)
CC(C)Cc1ccc(C(C)C(=O)N2CCOCC2)cc1 (centres undefined)	none
COc1ccc(C2C(C(=O)O)CCC(=O)N2c2ccc(C)cc2)cc1OC (centres undefined)	none
O=C(CSc1nnc(CNC(=O)c2ccco2)o1)Nc1cccc(F)c1	none
